From ChEMBL document CHEMBL2040734, “Benzothiazoles: search for anticancer agents” (2012)

How the values were obtained:
Type in all cases: functional
OVCAR-4 = assay: Cytotoxicity against human OVCAR4 cells assessed as cell growth at 0.01 uM after 48 hrs by sulforhodamine B assay; conditions: OVCAR-4, 48 h, read-out: Activity
M14 [1] = assay: Cytotoxicity against human M14 cells assessed as cell growth at 100 uM after 48 hrs by sulforhodamine B assay; conditions: M14, 48 h, read-out: Activity
UACC-257 [2] = assay: Growth inhibition of human UACC257 cells after 48 hrs by sulforhodamine B assay; conditions: UACC-257, 48 h; for CC50: read-out: LC50 (the source's name)
Procedure, shortened: (§1)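 Adherent NCI-60 lines were grown in RPMI 1640 with 5% FBS and 2 mM L-glutamine, plated at 5000–40,000 cells/well and preincubated 24 h. They were then exposed to five concentrations (0.01–100 µM, from a DMSO stock) for 48 h at 37 °C, 5% CO2. Cells were fixed with cold TCA (10% final, 60 min, 4 °C) and stained with 0.4% SRB. Dye was solubilized in 10 mM Tris base and A515 read. GI50 was derived from time-zero, control and treated absorbances.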

EKVX = assay: Cytotoxicity against human EKVX cells assessed as cell growth at 0.01 uM after 48 hrs by sulforhodamine B assay; conditions: read-out: Activity
Procedure, shortened: (§2)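 Five-dose NCI panel run at 0.01, 0.1, 1, 10 and 100 µM. Cells were in RPMI 1640 with 5% FBS and 2 mM L-glutamine, seeded at 5000–40,000 cells/well and pre-incubated 24 h. Drug was diluted from a DMSO stock into medium with 50 µg/ml gentamicin. Exposure was 48 h at 37 °C, 5% CO2. Cells were fixed with cold TCA and stained with 0.4% SRB, read at 515 nm. Percent growth came from time-zero, control and test absorbances.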

NCI-H322M = assay: Cytotoxicity against human NCI-H322M cells assessed as cell growth at 10 '-5 M after 48 hrs by sulforhodamine B assay; conditions: read-out: Activity
SR [3] = assay: Growth inhibition of human SR cells after 48 hrs by sulforhodamine B assay; conditions: for CC50: read-out: LC50 (the source's name)
Procedure, shortened: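 Leukemia suspension lines were grown in RPMI 1640 with 5% FBS and 2 mM L-glutamine and plated at 5000–40,000 cells/well with 24 h preincubation. They were treated at 0.01, 0.1, 1, 10 and 100 µM (DMSO stock) for 48 h at 37 °C. Settled cells were fixed with 80% TCA (16% final) and stained with 0.4% SRB in 1% acetic acid, then read at 515 nm. GI50 was calculated against time-zero and control wells.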

UACC-257 [4] = assay: Cytotoxicity against human UACC257 cells assessed as cell growth at 10 uM after 48 hrs by sulforhodamine B assay; conditions: UACC-257, 48 h, read-out: Activity
M14 [5] = assay: Cytotoxicity against human M14 cells assessed as cell growth at 10 uM after 48 hrs by sulforhodamine B assay; conditions: M14, 48 h, read-out: Activity
KM12 = assay: Cytotoxicity against human KM12 cells assessed as cell growth at 10 '-5 M after 48 hrs by sulforhodamine B assay; conditions: KM12, 48 h, read-out: Activity
A498 = assay: Cytotoxicity against human A498 cells assessed as cell growth at 10 uM after 48 hrs by sulforhodamine B assay; conditions: A498, 48 h, read-out: Activity
Procedure, shortened: (§3)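 NCI-60 five-dose screen. Cells were grown in RPMI 1640 with 5% FBS and 2 mM L-glutamine and preincubated 24 h. Compound (DMSO stock) was tested at 0.01, 0.1, 1, 10 and 100 µM for 48 h at 37 °C. Cells were fixed in situ with cold TCA (final 10%) and stained with 0.4% SRB. A515 was read, and percent growth was calculated against time-zero and control plates.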

HL-60(TB) [6] = assay: Cytotoxicity against human HL-60(TB) cells assessed as cell growth at 0.01 uM after 48 hrs by sulforhodamine B assay; conditions: HL-60, 48 h, read-out: Activity
Procedure, shortened: (§4)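 NCI five-dose screen on the HL-60(TB) leukaemia line, grown in RPMI 1640 with 5% FBS and 2 mM L-glutamine and plated for 24 h before dosing. DMSO stocks were diluted in medium. Cells were exposed 48 h at 37 °C, then settled cells were fixed in 16% TCA (final) and stained with SRB, absorbance 515 nm. Percent growth = (Ti−Tz)/(C−Tz)×100, or (Ti−Tz)/Tz×100 when Ti<Tz.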

ACHN = assay: Cytotoxicity against human ACHN cells assessed as cell growth at 100 uM after 48 hrs by sulforhodamine B assay; conditions: read-out: Activity; procedure, shortened: as §3
SR [7] = assay: Cytotoxicity against human SR cells assessed as cell growth at 10 uM after 48 hrs by sulforhodamine B assay; conditions: read-out: Activity
NCI-H23 = assay: Cytotoxicity against human NCI-H23 cells assessed as cell growth at 10 '-5 M after 48 hrs by sulforhodamine B assay; conditions: NCI-H23, 48 h, read-out: Activity
HL-60(TB) [8] = assay: Cytotoxicity against human HL-60(TB) cells assessed as cell growth at 100 uM after 48 hrs by sulforhodamine B assay; conditions: HL-60, 48 h, read-out: Activity; procedure, shortened: as §4
PC-3 = assay: Cytotoxicity against human PC3 cells assessed as cell growth at 10 '-5 M after 48 hrs by sulforhodamine B assay; conditions: PC-3, 48 h, read-out: Activity
HCT-15 = assay: Cytotoxicity against human HCT15 cells assessed as cell growth at 10 uM after 48 hrs by sulforhodamine B assay; conditions: HCT-15, 48 h, read-out: Activity; procedure, shortened: as §2
HCT-116 = assay: Cytotoxicity against human HCT116 cells assessed as cell growth at 1 uM after 48 hrs by sulforhodamine B assay; conditions: HCT-116, 48 h, read-out: Activity; procedure, shortened: as §2
Malme-3M = assay: Cytotoxicity against human MALME-3M cells assessed as cell growth at 100 uM after 48 hrs by sulforhodamine B assay; conditions: read-out: Activity
UACC-257 [9] = assay: Cytotoxicity against human UACC257 cells assessed as cell growth at 0.1 uM after 48 hrs by sulforhodamine B assay; conditions: UACC-257, 48 h, read-out: Activity
SK-OV-3 = assay: Cytotoxicity against human SKOV3 cells assessed as cell growth at 10 uM after 48 hrs by sulforhodamine B assay; conditions: SK-OV-3, 48 h, read-out: Activity
SK-MEL-2 = assay: Cytotoxicity against human SK-MEL-2 cells assessed as cell growth at 10 '-5 M after 48 hrs by sulforhodamine B assay; conditions: SK-MEL-2, 48 h, read-out: Activity
UACC-62 = assay: Cytotoxicity against human UACC62 cells assessed as cell growth at 0.1 uM after 48 hrs by sulforhodamine B assay; conditions: UACC-62, 48 h, read-out: Activity
U-251 = assay: Cytotoxicity against human U251 cells assessed as cell growth at 0.01 uM after 48 hrs by sulforhodamine B assay; conditions: U-251, 48 h, read-out: Activity
RPMI-8226 = assay: Cytotoxicity against human RPMI8226 cells assessed as cell growth at 100 uM after 48 hrs by sulforhodamine B assay; conditions: RPMI-8226, 48 h, read-out: Activity
SNB-75 = assay: Growth inhibition of human SNB75 cells after 48 hrs by sulforhodamine B assay; conditions: SNB-75, 48 h; procedure, shortened: as §1

Cc1ccc2nc(Nc3c(C)cccc3C)sc2c1
growth at 0.01 µM (OVCAR-4): 97% | growth at 100 µM (M14 [1]): 53% | GI50 (UACC-257 [2]): > 100 µM | TGI (UACC-257 [2]): > 100 µM | CC50 (UACC-257 [2]): > 100 µM | growth at 0.01 µM (EKVX): 93% | growth at 10 µM (NCI-H322M): 71% | GI50 (SR [3]): 0.412 µM | TGI (SR [3]): > 100 µM | CC50 (SR [3]): > 100 µM | growth at 10 µM (UACC-257 [4]): 70% | growth at 10 µM (M14 [5]): 42% | growth at 10 µM (KM12): 11.1% | growth at 10 µM (A498): -1% | growth at 0.01 µM (HL-60(TB) [6]): 107% | growth at 100 µM (ACHN): 49% | growth at 10 µM (SR [7]): 13% | growth at 10 µM (NCI-H23): 57.5% | growth at 100 µM (HL-60(TB) [8]): 53% | growth at 10 µM (PC-3): 40.4% | growth at 10 µM (HCT-15): 23% | growth at 1 µM (HCT-116): 66% | growth at 100 µM (Malme-3M): 53% | growth at 0.1 µM (UACC-257 [9]): 99% | growth at 10 µM (SK-OV-3): 47% | growth at 10 µM (SK-MEL-2): 34.6% | growth at 0.1 µM (UACC-62): 85% | growth at 0.01 µM (U-251): 97% | growth at 100 µM (RPMI-8226): 73% | GI50 (SNB-75): 1.26 µM | LC50 (SNB-75): > 100 µM | TGI (SNB-75): > 100 µM

Clc1cccc(Cl)c1Nc1nc2cccc(Cl)c2s1
growth at 0.01 µM (OVCAR-4): 94% | growth at 100 µM (M14 [1]): -56% | GI50 (UACC-257 [2]): 1.35 µM | TGI (UACC-257 [2]): 3.1 µM | CC50 (UACC-257 [2]): 7.09 µM | growth at 0.01 µM (EKVX): 96% | growth at 10 µM (NCI-H322M): 9.8% | GI50 (SR [3]): 1.03 µM | TGI (SR [3]): 3.24 µM | CC50 (SR [3]): > 100 µM | growth at 10 µM (UACC-257 [4]): -71% | growth at 10 µM (M14 [5]): -68% | growth at 10 µM (KM12): -68.5% | growth at 10 µM (A498): -97% | growth at 0.01 µM (HL-60(TB) [6]): 104% | growth at 100 µM (ACHN): -100% | growth at 10 µM (SR [7]): -49% | growth at 10 µM (NCI-H23): -10.5% | growth at 100 µM (HL-60(TB) [8]): -57% | growth at 10 µM (PC-3): 4.1% | growth at 10 µM (HCT-15): -85% | growth at 1 µM (HCT-116): 51% | growth at 100 µM (Malme-3M): -84% | growth at 0.1 µM (UACC-257 [9]): 101% | growth at 10 µM (SK-OV-3): -89% | growth at 10 µM (SK-MEL-2): -52.7% | growth at 0.1 µM (UACC-62): 86% | growth at 0.01 µM (U-251): 104% | growth at 100 µM (RPMI-8226): -13% | GI50 (SNB-75): 0.791 µM | LC50 (SNB-75): > 100 µM
